Values belong to the compound of their own block, whether it stands above or below them.
Tests used:
SW480 [1] = assay: Percent inhibition of SW480 cell growth in G0-G1 phase at 0 nm concentration in FACS cell cycle after 4 hr of treatment; format: functional, Homo sapiens
In short: (§1)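 SW480 cells were exposed to compound for 4, 16 or 24 h. Cells were fixed in 70% ethanol, pelleted for 1 min at 3000g at 25 °C and washed once in PBS. They were then treated with ribonuclease for 15 min at 37 °C and stained with propidium iodide for 30 min at room temperature. Flow cytometry gave the % of cells in G0-G1, S, G2-M and subG0, and the G2/G1 ratio.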

SW480 [2] = assay: Percent inhibition of SW480 cell growth in G2-M phase at 92 nm concentration in FACS cell cycle after 24 hr of treatment; format: functional, Homo sapiens; in short: as §1
SW480 [3] = assay: Percent inhibition of SW480 cell growth in S phase at 270 nm concentration in FACS cell cycle after 24 hr of treatment; format: functional, Homo sapiens; in short: as §1
SW480 [4] = assay: Percent inhibition of SW480 cell growth in G0-G1 phase at 0 nm concentration in FACS cell cycle after 24 hr of treatment; format: functional, Homo sapiens; in short: as §1
SW480 [5] = assay: Percent inhibition of SW480 cell growth in sub G0 phase at 92 nm concentration in FACS cell cycle after 24 hr of treatment; format: functional, Homo sapiens; in short: as §1
[6] = Inhibition ratio of G2 and G1 phase cellular fractions of SW480 cells treated with compound at 92 nM concentration at 24 h; format: functional; in short: as §1
SW480 [7] = assay: Percent inhibition of SW480 cell growth in G0-G1 phase at 0 nm concentration in FACS cell cycle after 16 hr of treatment; format: functional, Homo sapiens; in short: as §1
[8] = Inhibition ratio of G2 and G1 phase cellular fractions of SW480 cells treated with compound at 270 nM concentration at 16 h; format: functional; in short: as §1
SW480 [9] = assay: Percent inhibition of SW480 cell growth in S phase at 92 nm concentration in FACS cell cycle after 24 hr of treatment; format: functional, Homo sapiens; in short: as §1
SW480 [10] = assay: Percent inhibition of SW480 cell growth in G2-M phase at 0 nm concentration in FACS cell cycle after 4 hr of treatment; format: functional, Homo sapiens; in short: as §1
SW480 [11] = assay: Percent inhibition of SW480 cell growth in sub G0 phase at 92 nm concentration in FACS cell cycle after 4 hr of treatment; format: functional, Homo sapiens; in short: as §1
SW480 [12] = assay: Percent inhibition of SW480 cell growth in S phase at 270 nm concentration in FACS cell cycle after 4 hr of treatment; format: functional, Homo sapiens; in short: as §1
SW480 [13] = assay: Percent inhibition of SW480 cell growth in G0-G1 phase at 270 nm concentration in FACS cell cycle after 24 hr of treatment; format: functional, Homo sapiens; in short: as §1
[14] = Inhibition ratio of G2 and G1 phase cellular fractions of SW480 cells treated with compound at 92 nM concentration at 4 h; format: functional; in short: as §1
[15] = target: Cyclin-dependent kinase 2/cyclin E (Homo sapiens, UniProt P24941); assay: In vitro inhibition of recombinant Cyclin Dependent Kinase-2/Cyclin E.; format: protein-complex assay
SW480 [16] = assay: Percent inhibition of SW480 cell growth in G2-M phase at 270 nm concentration in FACS cell cycle after 16 hr of treatment; format: functional, Homo sapiens; in short: as §1
SW480 [17] = assay: Percent inhibition of SW480 cell growth in G0-G1 phase at 92 nm concentration in FACS cell cycle after 4 hr of treatment; format: functional, Homo sapiens; in short: as §1
SW480 [18] = assay: Percent inhibition of SW480 cell growth in sub G0 phase at 270 nm concentration in FACS cell cycle after 16 hr of treatment; format: functional, Homo sapiens; in short: as §1
[19] = Inhibition ratio of G2 and G1 phase cellular fractions of SW480 cells treated with compound at 0 nM concentration at 16 h; format: functional; in short: as §1
SW480 [20] = assay: Percent inhibition of SW480 cell growth in S phase at 92 nm concentration in FACS cell cycle after 16 hr of treatment; format: functional, Homo sapiens; in short: as §1
SW480 [21] = assay: Percent inhibition of SW480 cell growth in S phase at 270 nm concentration in FACS cell cycle after 16 hr of treatment; format: functional, Homo sapiens; in short: as §1
SW480 [22] = assay: Percent inhibition of SW480 cell growth in S phase at 92 nm concentration in FACS cell cycle after 4 hr of treatment; format: functional, Homo sapiens; in short: as §1
SW480 [23] = assay: In vitro inhibition of SW480 (human colon cancer) cell proliferation.; format: functional, cell-based
In short: (§2)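 MTT-based proliferation assay run on tumour cells. IC50 values were taken from a single experiment.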

SW480 [24] = assay: Percent inhibition of SW480 cell growth in G0-G1 phase at 92 nm concentration in FACS cell cycle after 24 hr of treatment; format: functional, Homo sapiens; in short: as §1
SW480 [25] = assay: Percent inhibition of SW480 cell growth in G2-M phase at 92 nm concentration in FACS cell cycle after 4 hr of treatment; format: functional, Homo sapiens; in short: as §1
SW480 [26] = assay: Percent inhibition of SW480 cell growth in G2-M phase at 270 nm concentration in FACS cell cycle after 24 h of treatment; format: functional, Homo sapiens; in short: as §1
SW480 [27] = assay: Percent inhibition of SW480 cell growth in S phase at 0 nm concentration in FACS cell cycle after 4 h of treatment; format: functional, Homo sapiens; in short: as §1
SW480 [28] = assay: Percent inhibition of SW480 cell growth in G2-M phase at 0 nm concentration in FACS cell cycle after 16 hr of treatment; format: functional, Homo sapiens; in short: as §1
SW480 [29] = assay: Percent inhibition of SW480 cell growth in sub G0 phase at 270 nm concentration in FACS cell cycle after 24 h of treatment; format: functional, Homo sapiens; in short: as §1
SW480 [30] = assay: Percent inhibition of SW480 cell growth in sub G0 phase at 0 nm concentration in FACS cell cycle after 24 hr of treatment; format: functional, Homo sapiens; in short: as §1
SW480 [31] = assay: Percent inhibition of SW480 cell growth in sub G0 phase at 92 nm concentration in FACS cell cycle after 16 h of treatment; format: functional, Homo sapiens; in short: as §1
MDA-MB-435 = assay: In vitro inhibition of MDA MB 435 (human breast cancer) cell proliferation.; format: functional, cell-based; in short: as §2
SW480 [32] = assay: Percent inhibition of SW480 cell growth in G0-G1 phase at 92 nm concentration in FACS cell cycle after 16 hr of treatment; format: functional, Homo sapiens; in short: as §1
SW480 [33] = assay: Percent inhibition of SW480 cell growth in sub G0 phase at 0 nm concentration in FACS cell cycle after 16 hr of treatment; format: functional, Homo sapiens; in short: as §1
SW480 [34] = assay: Percent inhibition of SW480 cell growth in sub G0 phase at 270 nm concentration in FACS cell cycle after 4 hr of treatment; format: functional, Homo sapiens; in short: as §1
[35] = Inhibition ratio of G2 and G1 phase cellular fractions of SW480 cells treated with compound at 270 nM concentration at 4 h; format: functional; in short: as §1
[36] = Inhibition ratio of G2 and G1 phase cellular fractions of SW480 cells treated with compound at 0 nM concentration at 24 h; format: functional; in short: as §1
[37] = Inhibition ratio of G2 and G1 phase cellular fractions of SW480 cells treated with compound at 0 nM concentration at 4 h; format: functional; in short: as §1
SW480 [38] = assay: Percent inhibition of SW480 cell growth in G0-G1 phase at 270 nm concentration in FACS cell cycle after 4 hr of treatment; format: functional, Homo sapiens; in short: as §1
SW480 [39] = assay: Percent inhibition of SW480 cell growth in S phase at 0 nm concentration in FACS cell cycle after 16 hr of treatment; format: functional, Homo sapiens; in short: as §1
SW480 [40] = assay: Percent inhibition of SW480 cell growth in sub G0 phase at 0 nm concentration in FACS cell cycle after 4 hr of treatment; format: functional, Homo sapiens; in short: as §1
SW480 [41] = assay: Percent inhibition of SW480 cell growth in G2-M phase at 0 nm concentration in FACS cell cycle after 24 hr of treatment; format: functional, Homo sapiens; in short: as §1
SW480 [42] = assay: Percent inhibition of SW480 cell growth in G2-M phase at 270 nm concentration in FACS cell cycle after 4 hr of treatment; format: functional, Homo sapiens; in short: as §1
SW480 [43] = assay: Percent inhibition of SW480 cell growth in S phase at 0 nm concentration in FACS cell cycle after 24 hr of treatment; format: functional, Homo sapiens; in short: as §1
SW480 [44] = assay: Percent inhibition of SW480 cell growth in G0-G1 phase at 270 nm concentration in FACS cell cycle after 16 hr of treatment; format: functional, Homo sapiens; in short: as §1
[45] = Inhibition ratio of G2 and G1 phase cellular fractions of SW480 cells treated with compound at 92 nM concentration at 16 h; format: functional; in short: as §1
[46] = Inhibition ratio of G2 and G1 phase cellular fractions of SW480 cells treated with compound at 270 nM concentration at 24 h; format: functional; in short: as §1
SW480 [47] = assay: Percent inhibition of SW480 cell growth in G2-M phase at 92 nm concentration in FACS cell cycle after 16 hr of treatment; format: functional, Homo sapiens; in short: as §1

IC50 [15]: 0.006 µM
IC50 (SW480 [23]): 0.092 µM
IC50 (MDA-MB-435): 0.11 µM
SMILES: COc1cc[nH]c1/C=C1\C(=O)Nc2ccc(F)c(C#CC3(O)CCNCC3)c21.Cl
G0/G1 (SW480 [1]): 49.25%
G2/M (SW480 [2]): 15.16%
S (SW480 [3]): 14.54%
G0/G1 (SW480 [4]): 52.41%
SubG0 (SW480 [5]): 11.67%
Ratio [6]: 1.96%
G0/G1 (SW480 [7]): 46.55%
Ratio [8]: 1.94%
S (SW480 [9]): 30.15%
G2/M (SW480 [10]): 18.42%
SubG0 (SW480 [11]): 11.17%
S (SW480 [12]): 34.26%
G0/G1 (SW480 [13]): 50%
Ratio [14]: 1.95%
G2/M (SW480 [16]): 38.44%
G0/G1 (SW480 [17]): 52.49%
SubG0 (SW480 [18]): 43.52%
Ratio [19]: 1.95%
S (SW480 [20]): 28.43%
S (SW480 [21]): 13.82%
S (SW480 [22]): 29.14%
G0/G1 (SW480 [24]): 54.68%
G2/M (SW480 [25]): 18.36%
G2/M (SW480 [26]): 35.45%
S (SW480 [27]): 32.33%
G2/M (SW480 [28]): 14.84%
SubG0 (SW480 [29]): 46.86%
SubG0 (SW480 [30]): 11.85%
SubG0 (SW480 [31]): 13.52%
G0/G1 (SW480 [32]): 55.84%
SubG0 (SW480 [33]): 11.29%
SubG0 (SW480 [34]): 14.47%
Ratio [35]: 1.95%
Ratio [36]: 1.95%
Ratio [37]: 1.94%
G0/G1 (SW480 [38]): 43.9%
S (SW480 [39]): 38.61%
SubG0 (SW480 [40]): 13.29%
G2/M (SW480 [41]): 14.89%
G2/M (SW480 [42]): 21.8%
S (SW480 [43]): 32.7%
G0/G1 (SW480 [44]): 47.74%
Ratio [45]: 1.96%
Ratio [46]: 1.94%
G2/M (SW480 [47]): 15.72%

IC50 [15]: 0.847 µM
IC50 (MDA-MB-435): > 30 µM
SMILES: COc1cc[nH]c1/C=C1/C(=O)Nc2ccc(F)cc21

IC50 [15]: 1 µM
IC50 (MDA-MB-435): > 30 µM
SMILES: COc1cc[nH]c1/C=C1\C(=O)Nc2ccc(F)c(I)c21

IC50 [15]: 0.005 µM
IC50 (SW480 [23]): 0.205 µM
IC50 (MDA-MB-435): 0.3 µM
SMILES: COc1cc[nH]c1/C=C1\C(=O)Nc2ccc(F)c(C#C[C@@H](N)CO)c21

IC50 [15]: 0.045 µM
IC50 (SW480 [23]): 1.19 µM
IC50 (MDA-MB-435): 2.62 µM
SMILES: COc1cc[nH]c1/C=C1\C(=O)Nc2ccc(F)c(C#C[C@@H](NS(C)(=O)=O)[C@@H](C)O)c21
